Assay results from ChEMBL document CHEMBL2057186, “Application of the bicyclo[1.1.1]pentane motif as a nonclassical phenyl ring bioisostere in the design of a potent and orally active γ-secretase inhibitor” (J Med Chem, 2012).
Converted amounts (≈) assume the structure as drawn.

What was measured:
Mus musculus [1] = test: Antialzheimer activity in 129/sve mouse assessed as reduction in amyloid beta42 level in brain at 30 mg/kg, po administered as single dose measured at 5 hrs by ELISA relative to vehicle treated control; type: functional; set-up: scale not given: the % may be the effect or the level left
Outline: (§1)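 Wild-type male 129/sve mice received a single oral dose in Phosal 50 PG/Tween 80 vehicle. Aβ40 was measured in brain, CSF and plasma and Aβ42 in brain over a time course. Levels are expressed as % of vehicle-treated animals. Values are mean ± SEM, n = 5 or 8 per time point.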

Mus musculus [2] = test: Antialzheimer activity in 129/sve mouse assessed as reduction in amyloid beta40 level in CSF at 30 mg/kg, po administered as single dose measured at 1 hr by ELISA relative to vehicle treated control; type: functional; set-up: scale not given: the % may be the effect or the level left; outline: as §1
Mus musculus [3] = test: Antialzheimer activity in 129/sve mouse assessed as reduction in amyloid beta40 level in plasma at 30 mg/kg, po administered as single dose measured at 1 hr by ELISA relative to vehicle treated control; type: functional; set-up: scale not given: the % may be the effect or the level left; outline: as §1
[4] = AUC (last) in 129/sve mouse brain at 30 mg/kg, po administered as single dose by LC-MS/MS analysis; type: ADME, organism-based; set-up: time 0 - last, dose 30 mg/kg, route oral
Outline: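 Wild-type male 129/sve mice received a single oral dose in 98% (v/v) Phosal 50 PG / 2% Tween 80. Drug was measured in plasma, brain and CSF. Study was nonserial, so AUC came from mean matrix concentrations at each time point. Values are mean ± SD (n = 4 or 5).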

[5] = Fraction unbound in 129/sve mouse brain at 30 mg/kg, po administered as single dose; type: ADME, organism-based; set-up: dose 30 mg/kg, route oral
Homo sapiens = species: Homo sapiens; test: Selectivity for human gamma-seretase over notch signalling protein
[6] = Kinetic solubility of the solubility of the compound at pH 6.5; type: physicochemical; conditions: buffer, read-out: Kinetic_solubility
Outline: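 Kinetic solubility was measured in aqueous buffer at pH 6.5.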

[7] = Thermodynamic solubility of the compound at pH 6.5; type: physicochemical; conditions: buffer, read-out: Therm_solubility
Outline: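 Thermodynamic solubility was measured in aqueous buffer at pH 6.5 and at pH 7.4.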

Cytochrome P450 1A2 = target: T1, Cytochrome P450 1A2 (Homo sapiens, UniProt P05177); test: Inhibition of CYP1A2 in human liver microsomes using tacrine as substrate; type: ADME, Microsome
T1 sequence (P05177 whole entry): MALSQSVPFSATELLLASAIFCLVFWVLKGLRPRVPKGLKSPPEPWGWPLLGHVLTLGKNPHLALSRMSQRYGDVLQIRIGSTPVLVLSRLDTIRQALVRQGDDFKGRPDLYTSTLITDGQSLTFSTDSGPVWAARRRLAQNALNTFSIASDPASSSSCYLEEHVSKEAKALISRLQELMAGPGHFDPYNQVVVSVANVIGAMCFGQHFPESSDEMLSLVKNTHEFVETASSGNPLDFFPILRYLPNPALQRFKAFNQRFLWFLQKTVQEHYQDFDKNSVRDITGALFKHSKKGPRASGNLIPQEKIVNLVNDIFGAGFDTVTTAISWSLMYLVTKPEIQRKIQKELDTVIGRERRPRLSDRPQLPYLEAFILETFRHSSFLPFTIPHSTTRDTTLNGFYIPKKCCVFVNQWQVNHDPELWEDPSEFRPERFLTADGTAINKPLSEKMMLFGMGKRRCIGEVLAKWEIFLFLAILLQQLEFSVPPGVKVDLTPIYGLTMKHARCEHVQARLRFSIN

Cytochrome P450 2D6 = Cytochrome P450 2D6 (Homo sapiens, UniProt P10635); test: Inhibition of CYP2D6 in human liver microsomes using dextromethorphan as substrate; type: ADME, Microsome
Chain of Cytochrome P450 2D6 (P10635 whole entry): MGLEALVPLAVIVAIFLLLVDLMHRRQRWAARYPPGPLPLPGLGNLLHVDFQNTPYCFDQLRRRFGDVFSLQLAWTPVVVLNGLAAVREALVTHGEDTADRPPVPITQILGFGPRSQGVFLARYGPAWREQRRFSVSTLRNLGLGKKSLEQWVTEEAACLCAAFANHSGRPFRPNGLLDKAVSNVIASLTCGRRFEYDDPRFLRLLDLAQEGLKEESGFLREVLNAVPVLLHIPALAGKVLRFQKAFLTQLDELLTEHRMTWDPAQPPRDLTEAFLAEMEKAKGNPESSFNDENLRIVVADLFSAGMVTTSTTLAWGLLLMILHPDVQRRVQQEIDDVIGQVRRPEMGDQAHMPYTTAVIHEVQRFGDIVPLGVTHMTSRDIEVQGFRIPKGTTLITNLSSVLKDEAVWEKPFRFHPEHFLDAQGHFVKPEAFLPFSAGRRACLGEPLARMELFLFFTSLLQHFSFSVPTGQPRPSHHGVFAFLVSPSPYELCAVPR

Cytochrome P450 3A4 = Cytochrome P450 3A4 (Homo sapiens, UniProt P08684); test: Inhibition of CYP3A4 in human liver microsomes using midazolam as substrate; type: ADME, Microsome
Chain of Cytochrome P450 3A4 (P08684 whole entry): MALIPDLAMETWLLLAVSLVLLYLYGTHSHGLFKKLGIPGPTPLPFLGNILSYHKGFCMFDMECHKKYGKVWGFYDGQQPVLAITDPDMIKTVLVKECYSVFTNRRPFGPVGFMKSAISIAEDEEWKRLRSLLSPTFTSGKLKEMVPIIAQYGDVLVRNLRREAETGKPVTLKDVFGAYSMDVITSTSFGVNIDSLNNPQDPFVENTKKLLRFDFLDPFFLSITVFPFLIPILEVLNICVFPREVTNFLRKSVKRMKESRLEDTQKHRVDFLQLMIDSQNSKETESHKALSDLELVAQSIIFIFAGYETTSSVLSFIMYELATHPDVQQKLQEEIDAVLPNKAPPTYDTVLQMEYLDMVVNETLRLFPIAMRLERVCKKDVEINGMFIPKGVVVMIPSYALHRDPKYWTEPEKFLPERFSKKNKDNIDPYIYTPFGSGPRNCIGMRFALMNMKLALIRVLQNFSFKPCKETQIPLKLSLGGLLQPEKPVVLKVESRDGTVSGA

[8] = Cmax in Sprague-Dawley rat at 5 mg/kg, po; type: ADME, organism-based; set-up: dose 5 mg/kg, route oral; conditions: in vivo
Outline: (§2)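 Female rats were dosed once, 1 mg/kg iv (2 mL/kg, 0.5 mg/mL) or 5 mg/kg po (10 mL/kg, 0.5 mg/mL). Vehicle was 40% (w/v) hydroxypropyl-β-cyclodextrin. Plasma was sampled to 24 h. Values are means ± SEM (n = 3).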

[9] = Tmax in Sprague-Dawley rat at 5 mg/kg, po; type: ADME, organism-based; set-up: dose 5 mg/kg, route oral; conditions: in vivo; outline: as §2
[10] = AUC (0 to 24 hrs) in Sprague-Dawley rat at 1 mg/kg, iv; type: ADME, organism-based; set-up: time < 24 hr, dose 1 mg/kg, route intravenous; conditions: plasma
Outline: (§3)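 Single-dose PK in female rats; iv at 1 mg/kg (2 mL/kg, 0.5 mg/mL) and po at 5 mg/kg (10 mL/kg, 0.5 mg/mL), both formulated in 40% (w/v) hydroxypropyl-β-cyclodextrin.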

[11] = AUC (0 to 24 hrs) in Sprague-Dawley rat at 5 mg/kg, po; type: ADME, organism-based; set-up: time < 24 hr, dose 5 mg/kg, route oral; conditions: plasma; outline: as §3
[12] = Half life in Sprague-Dawley rat at 1 mg/kg, iv; type: ADME, organism-based; set-up: dose 1 mg/kg, route intravenous; conditions: in vivo; outline: as §2
[13] = Plasma clearance in Sprague-Dawley rat at 1 mg/kg, iv; type: ADME, organism-based; set-up: dose 1 mg/kg, route intravenous; outline: as §2
[14] = Volume of distribution at steady state in Sprague-Dawley rat at 1 mg/kg, iv; type: ADME, organism-based; set-up: dose 1 mg/kg, route intravenous; conditions: in vivo, read-out: Vdss; outline: as §2
[15] = Oral bioavailability in Sprague-Dawley rat at 5 mg/kg; type: ADME, organism-based; conditions: in vivo; outline: as §2
[16] = Cmax in 129/sve mouse plasma at 30 mg/kg, po administered as single dose by LC-MS/MS analysis; type: ADME, organism-based; set-up: dose 30 mg/kg, route oral
Outline: (§4)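 Single-dose oral PK in wild-type male 129/sve mice. Formulation was 98% (v/v) Phosal 50 PG with 2% Tween 80. Compound was measured in plasma, brain and CSF. Values are means ± standard deviations (n = 4 or 5).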

[17] = Tmax in 129/sve mouse brain at 30 mg/kg, po administered as single dose by LC-MS/MS analysis; type: ADME, organism-based; set-up: dose 30 mg/kg, route oral; outline: as §4
[18] = Ratio of drug level in brain to plasma in 129/sve mouse at 30 mg/kg, po administered as single dose by LC-MS/MS analysis; type: ADME, organism-based; set-up: dose 30 mg/kg, route oral; conditions: read-out: BPR
Outline: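 Wild-type male 129/sve mice were dosed orally once in 98% Phosal 50 PG/2% Tween 80. Brain/plasma ratio was taken as AUC_brain/AUC_plasma, using mean-concentration AUCs from a nonserial design.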

[19] = Ratio of unbound fraction in brain to unbound fraction in plasma in 129/sve mouse at 30 mg/kg, po administered as single dose by LC-MS/MS analysis; type: ADME, organism-based; set-up: dose 30 mg/kg, route oral; conditions: in vivo
Outline: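 Single oral dose of 30 mg/kg in wild-type male 129/sve mice, formulated in 98% (v/v) Phosal 50 PG with 2% Tween 80. Brain, CSF and plasma were sampled nonserially over time, and AUC was taken from mean matrix concentrations. Brain availability = (f_u,brain × [brain]) / (f_u,plasma × [plasma]), with n = 4–5 per group.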

[20] = Cmax in 129/sve mouse cerebrospinal fluid at 30 mg/kg, po administered as single dose by LC-MS/MS analysis; type: ADME, organism-based; set-up: dose 30 mg/kg, route oral; outline: as §4
[21] = Tmax in 129/sve mouse cerebrospinal fluid at 30 mg/kg, po administered as single dose by LC-MS/MS analysis; type: ADME, organism-based; set-up: dose 30 mg/kg, route oral; outline: as §4
Mus musculus [22] = test: Antialzheimer activity in 129/sve mouse assessed as reduction in amyloid beta40 level in brain at 30 mg/kg, po administered as single dose measured at 5 hrs by ELISA relative to vehicle treated control; type: functional; set-up: scale not given: the % may be the effect or the level left; outline: as §1
Gamma-secretase = test: Inhibition of gamma secretase-mediated amyloid beta42 production in human H4 cells expressing human wild-type APP

- AUC(0-t) [4]: 12 µM·h
- fraction unbound [5]: 0.026
- Selectivity Index (Homo sapiens): 178
- solubility kinetic [6]: 216 µM (≈ 106 µg/mL)
- solubility thermodynamic [7]: 19.7 µM (≈ 9.71 µg/mL)
- inhibition (INH) (Cytochrome P450 1A2): Not Active
- inhibition (INH) (Cytochrome P450 2D6): Not Active
- inhibition (INH) (Cytochrome P450 3A4): Not Active
- Cmax [8]: 1860 nM
- Tmax [9]: 2 h
- AUC(0-t) at 24 h [10]: 2.54 µM·h
- AUC(0-t) at 24 h [11]: 19.4 µM·h
- half-life [12]: 2.18 h
- clearance [13]: 13.3 mL/min/kg
- Vd [14]: 2.12 L/kg
- bioavailability [15]: 100%
- Cmax [16]: 6480 nM
- Tmax [17]: 1 h
- Kp [18]: 0.84
- Ratio [19]: 0.62
- Cmax [20]: 53 nM
- Tmax [21]: 1 h
- IC50 (Gamma-secretase): 0.178 nM
Compound: NC(=O)[C@@H](CCC(F)(F)F)N(CC12CC(c3ncon3)(C1)C2)S(=O)(=O)c1ccc(Cl)cc1
- Activity (Mus musculus [1]): 31%
- Activity (Mus musculus [2]): 64%
- Activity (Mus musculus [3]): 59%
- Activity (Mus musculus [22]): 64%
